# Shown are actives, neighbours in structure and some others; about 4.3% of the full set was active somewhere.
# Rin1 Abl inh = human Rin1-Abl interaction inhibition. inhibition, % at 7.35 µM. TR-FRET Rin1/Abl binding, biochemical. P00519+Q13671. 360,000 compounds, 0.4% hits; in the data active means inhibition above about 5%, passing the limit was not always enough
# UBC13 polyUb = human UBC13 polyubiquitination inhibition. P61088. UBC13 polyubiquitin chain formation, TR-FRET. inhibition, % at 20 µM. 330,000 compounds, 0.47% hits; in the data active means inhibition above about 45%, passing the limit was not always enough
# PREPL inhibitor = human PREPL enzyme inhibition; inhibition, % at 5.96 µM; recombinant PREPL, fluorescence polarization activity-based probe; 320,000 compounds, 0.68% hits; Q4J6C6;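 further: 0% = enzyme with DMSO and 100% = wells lacking enzyme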
# RBBP9 inhibitor = blocks human serine hydrolase RBBP9; O75884; recombinant RBBP9, FP-Rh probe fluorescence polarization; inhibition, % at 7.94 µM; 220,000 compounds, 0.2% hits;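 active means inhibition above the campaign mean of all tested compounds plus 3 SD, cut at about 14% in these data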;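 further: plate controls were DMSO wells with RBBP9 for no effect and wells lacking RBBP9 protein for full effect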
#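 Test system: recombinant human RBBP9. Quantity: 2.5 µM RBBP9 dispensing solution, before mixing. Detection: FP readout at 525/598 nm. Reagent: Serine-hydrolase probe FP-Rh, 375 nM pre-mixing. Measure: % inhibition. Control set: DMSO-treated enzyme wells and wells lacking RBBP9. Buffer or medium: Tris-NaCl-Pluronic buffer, pH 8.0. Times: preincubation 30 min plus labeling 45 min at 25 °C.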
# ALR H2O2 inh = blocks human ALR sulfhydryl oxidase activity | P55789 | purified ALR, DTT oxidation, H2O2 HRP-luminol luminescence | inhibition, % (no concentration beside the values) | 290,000 compounds, 3.8% hits | AID 485317;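 active means mean replicate inhibition above about 79%, with every replicate also reaching it, limit read from the data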
# SUMO HTRF inh = inhibitors of human SUMOylation (UBC9). 290,000 compounds, 0.36% hits. P63279. HTRF SUMOylation assay, SAE1/SAE2 + UBC9, in vitro. inhibition, % at 35 µM; in the data active means inhibition above about 50%, passing the limit was not always enough
# PREPL confirm = confirmation of human PREPL enzyme inhibitors | shares compounds with PREPL inhibitor | recombinant PREPL, fluorescence polarization activity probe | inhibition, % at 5.96 µM | 2,000 compounds, 67% hits | AID 2803;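 further: 0% = protein with DMSO and 100% = wells lacking protein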
# Active calls of the source: *; ? = inconclusive; . = not tested or not shown. Unless noted, no stated cut-off is given here; in the data, active means inhibition above about 43%; inactive means the rest.
SMILES,Rin1 Abl inh,UBC13 polyUb,PREPL inhibitor,RBBP9 inhibitor,ALR H2O2 inh,SUMO HTRF inh,PREPL confirm
O=c1[nH]c(CN2CCN(c3ccc([N+](=O)[O-])cc3)CC2)nc2ccsc12,-5.0,-10.2,46.1*,-5.3,3.0,-10.7,29.1
N#Cc1ccc(CN2CCN(C(=O)c3ccc(S(=O)(=O)NCc4ccco4)cc3)CC2)cc1,6.0,-14.4,50.4*,.,-5.0,.,7.8
CCOc1ccc(Br)cc1CN(CC)CC,2.2,1.6,9.9,-4.8,0.0,1.7,.
CCc1ccc(CNc2ccc(N3CCN(C(C)=O)CC3)cc2)cc1,4.8,-7.6,65.5*,12.6,98.9*,-1.0,57.0*
COc1ccc(C(=O)NC(Cn2ccnc2)C(C)(C)C)cc1OC1CCN(C(C)C)CC1 (centres undefined),-1.6,4.6,8.6,.,-3.5,-13.2,.
COc1ccc(CCC(=O)OCC(=O)N(CC(C)C)c2c(N)n(Cc3ccccc3)c(=O)[nH]c2=O)cc1,1.4,-5.1,7.7,.,-8.2,.,.
CCCCN1C(=N)N([C@@H](C)CN2CCC[C@H]2CN2C(N)=NC[C@H]2CC(C)C)C[C@H]1[C@H](C)CC,-0.7,11.1,47.0*,.,4.2,.,41.0
Oc1ccc(N=Nc2ccccc2-c2nn[nH]n2)c(O)c1,-2.6,-99.0,51.0*,.,.,-13.9,53.3*
Cc1cc(C)c(S(=O)(=O)NC2CC(C)(C)NC(C)(C)C2)cc1Br,-3.6,10.9,.,.,-4.3,4.8,.
CN(CC(O)COCc1ccccc1F)C1CCCCC1 (centres undefined),-3.4,-12.9,43.7*,6.9,0.8,13.1,21.6
O=C(COC(=O)CCS(=O)(=O)c1ccccc1)NC(=O)c1ccc(OC(F)F)cc1,-1.0,3.2,-7.5,.,3.4,.,.
COC(=O)CCC(=O)OC1(C)C(=O)C2=CN(CC(C)C)C(c3ccc(OC)cc3)=CC2=C(Br)C1=O (centres undefined),.,-96.7,73.7*,.,25.2,28.8,48.2*
Cc1cc(C(=O)NN=C2CCCC2)c2ccccc2n1,0.0,-8.6,4.4,.,.,.,.
COCCCNC(=O)c1c(NC(=O)c2cccs2)sc2c1CCCC2,0.3,26.9,43.7*,-2.8,86.3*,9.8,30.0
CCCC(=O)N1CCN(c2ccc(NC(=O)c3cc4ccccc4o3)cc2Cl)CC1,-1.9,-13.9,45.0*,0.6,47.9,-17.6,35.7
CCOc1cc(N2CCOCC2)c(OCC)cc1NC(=O)CN1C(=O)NC(Cc2ccccc2)C1=O (centres undefined),-1.8,-2.4,54.1*,-4.5,-18.5,12.1,56.0*
COc1ccc(CSc2ccc(-c3nc4ccccn4c3NCc3ccccc3)cc2OC)cc1,2.5,3.5,49.3*,.,.,.,41.2
COc1ccccc1OCc1ccc(C(=O)NC2CCCCC2)o1,-2.8,2.7,-3.4,.,4.8,11.4,.
CC(=O)Oc1ccccc1Cn1c(C)c(C(=O)NCc2ccc(Cl)c(Cl)c2)sc1=O,2.5,.,.,.,.,.,.
CN(CC(=O)NC(=O)NCc1ccccc1)CC(=O)Nc1ccc(Cl)c(Cl)c1,-1.4,25.2,6.1,.,-1.0,.,.
Cc1cc(-c2nnc(SCCC(=O)Nc3ccccc3)o2)no1,-0.7,-5.3,.,.,-6.4,0.9,.
CN(C)C(=O)CSc1nc2ccccc2c(=O)[nH]1,0.4,-3.8,-0.9,-0.5,-5.3,10.6,.
COc1ccc2c(c1)c(C(O)CN1CCN(Cc3ccc4c(c3)OCO4)CC1)c(C)n2C (centres undefined),-5.1,11.5,47.2*,-7.1,-1.7,18.3,32.0
CC(C)CC(c1nnnn1Cc1cccs1)N1CCN(c2nc3ccccc3s2)CC1 (centres undefined),2.9,-1.1,44.3*,-3.0,5.3,-40.0,33.0
C=CCn1c(N)c(-c2nc3ccccc3n2C)sc1=S,1.3,19.4,43.6*,3.9,89.7*,10.0,36.5
SMILES,Rin1 Abl inh,UBC13 polyUb,PREPL inhibitor,RBBP9 inhibitor,ALR H2O2 inh,SUMO HTRF inh,PREPL confirm
CCN(CC)c1ccc(-c2nn3c(-c4ccccc4OC)nnc3s2)cc1,-1.9,18.0,56.9*,-10.5,0.0,-4.1,38.8
CCCCNC(=O)C1(C)CCN1C(=O)c1ccc(OC)c(C(F)(F)F)c1 (centres undefined),-0.7,.,.,.,.,.,.
C=CC[n+]1c(-c2ccc(Cl)cc2Cl)csc1Nc1ccc(NC(C)=O)cc1,-2.6,0.7,58.9*,5.3,11.8,-15.8,63.0*
C[C@H](CO)N1C[C@H](C)[C@@H](CN(C)C(=O)Nc2ccc(C(F)(F)F)cc2)Oc2ccc(NS(=O)(=O)c3ccc(F)cc3)cc2C1=O,2.8,1.8,46.2*,.,2.5,.,40.8
CC(=O)Nc1ccc(C(=O)Cn2c3[n+](c4c(F)c(F)ccc42)CCCCC3)cc1,4.5,7.1,47.2*,3.9,5.9,10.6,56.3*
Cc1ccc(NC(=S)Nc2ccc3nc(-c4ccccn4)c(-c4ccccn4)nc3c2)cc1C,-4.5,.,43.6*,6.2,-19.5,29.7,37.3
CCN(CC)S(=O)(=O)c1ccc(=O)n(CC(=O)N2Cc3ccccc3CC2C(N)=O)c1 (centres undefined),3.6,-3.8,.,.,.,.,.
c1ccc(-c2nc3ccccn3c2NC2CCCC2)nc1,-1.9,6.1,62.8*,-10.5,?,-0.1,64.9*
CC(OC(=O)CCC(=O)N1CCN(S(=O)(=O)c2ccc3ccccc3c2)CC1)C(=O)NC(N)=O (centres undefined),1.5,4.3,12.4,.,-3.0,4.0,.
COCc1c(C(=O)NCCOc2ccc(Cl)cc2)oc2ccccc12,-1.6,7.9,4.5,.,-2.8,.,.
CN(C)c1ccc(C(CNC(=O)c2ccccc2)c2c[nH]c3ccccc23)cc1 (centres undefined),2.9,-4.1,51.0*,3.6,30.6,-18.8,59.0*
CC(C)c1ccc(NNC(=O)C2CCC2)cc1,-1.2,0.5,16.0,-2.4,.,22.7,.
O=C(CSc1ccc2c(c1)OCCO2)Nc1ccccc1,2.1,.,.,.,.,.,.
Cc1ccccc1NC(=S)N(CCN1CCCCCC1)Cc1cccs1,1.5,-3.4,3.2,7.5,-4.2,17.2,.
O=C(NNC(=O)C12CC3CC(CC(C3)C1)C2)c1csc(N2CCOCC2)n1,-1.6,-5.3,-0.2,.,-2.4,.,.
O=C(NCCc1c[nH]c2ccccc12)OCCCCOC(=O)NCCc1c[nH]c2ccccc12,-0.3,44.9,61.3*,.,5.2,.,29.9
CCC(=O)Nc1ccc(C(=O)CSc2nnc(-c3cccnc3)o2)cc1,2.5,0.3,0.3,-4.5,54.2,-5.6,.
O=C(C[C@@H]1C/C=C\C[C@@H](Cc2ccc(F)cc2)C(=O)OC[C@H]2CCCN2C1=O)N[C@H](CO)Cc1ccccc1,-2.1,1.5,45.2*,.,.,.,47.0*
CC[n+]1ccc(/C=C/c2ccc(N(C)C)cc2)c2ccccc21,-43.4,.,.,-29.6,.,-247.1,.
CC(=O)N1CCN(c2ccc(NCc3ccc(-c4cccc(Cl)c4)o3)cc2)CC1,-13.8,-1.5,54.6*,.,85.1*,.,68.4*
COc1ccc(C2CCCN2C(=S)Nc2cccc(Cl)c2C)cc1OC (centres undefined),-1.6,-2.1,49.5*,-9.1,-9.6,-20.7,41.1
